Reference: ChEMBL document CHEMBL1136007, “Synthesis, antifungal activity, and molecular modeling studies of new inverted oxime ethers of oxiconazole” (2002)
Values after ≈ are worked out from the molar mass of the structure shown.

Experiments:
Candida parapsilosis [1] = test: microbe, parasite or virus in culture; type: functional; conditions: Lodderomyces parapsilosis
Aspergillus fumigatus [2] = test: In vitro antifungal activity against Aspergillus fumigatus 48238E; type: functional
How it was run: (§1)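 Broth microdilution in RPMI-2% glucose following NCCLS M38-P. Conidia came from Sabouraud dextrose agar slants grown at 27 °C. They were harvested in saline with 0.1% Tween 80, gauze-filtered, counted by hemocytometer and stored at -70 °C. The final inoculum was ~10^4 conidia/mL, with 2-fold drug dilutions from 0.25 to 128 µg/mL. Plates were incubated at 35 °C and read by mirror once control growth was visible. MIC = lowest concentration with no visible growth.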

Trichophyton benhamiae [3] = test: (§2) In vitro antifungal activity against Trichophyton mentagrophytes CM84; type: functional, Arthroderma benhamiae
Trichophyton rubrum [4] = test: (§3) In vitro antifungal activity against Trichophyton rubrum CM1447; type: functional
Aspergillus fumigatus [5] = test: microbe, parasite or virus in culture; type: functional
Candida parapsilosis [6] = test: In vitro antifungal activity against Candida parapsilosis 2372E; type: functional; conditions: Lodderomyces parapsilosis
How it was run: (§4)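 Yeast broth microdilution per NCCLS M27-A, with 2-fold drug dilutions from 0.001 to 128 µg/mL. The inoculum was adjusted spectrophotometrically, giving a final ~10^4 cells/mL. Plates were incubated for 24 h at 35 °C, static and humid, then shaken and read visually and at 450 nm. MIC = lowest concentration preventing discernible growth (~90% reduction vs drug-free wells).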

Nakaseomyces glabratus [7] = test: In vitro antifungal activity against Candida glabrata 2375E; type: functional
Aspergillus flavus [8] = test: (§5) In vitro antifungal activity against Aspergillus flavus CM74; type: functional
How it was run: as §1

Trichophyton rubrum [9] = test: as §3; type: functional; remark: listed apart in the source
How it was run: as §1

Candida albicans [10] = test: microbe, parasite or virus in culture; type: functional
Nakaseomyces glabratus [11] = test: microbe, parasite or virus in culture; type: functional
Aspergillus flavus [12] = test: as §5; type: functional; remark: listed apart in the source
Trichophyton benhamiae [13] = test: as §2; type: functional, Arthroderma benhamiae; remark: listed apart in the source
How it was run: as §1

Candida albicans [14] = test: In vitro antifungal activity against Candida albicans 4711E; type: functional
How it was run: as §4

| Structure (SMILES) | MIC (Candida parapsilosis [1]) [µg/mL] | MFC (Aspergillus fumigatus [2]) [µg/mL] | MIC (Trichophyton benhamiae [3]) [µg/mL] | MIC (Trichophyton rubrum [4]) [µg/mL] | MIC (Aspergillus fumigatus [5]) [µg/mL] | MFC (Candida parapsilosis [6]) [µg/mL] | MFC (Nakaseomyces glabratus [7]) [µg/mL] | MFC (Aspergillus flavus [8]) [µg/mL] | MFC (Trichophyton rubrum [9]) [µg/mL] | MIC (Candida albicans [10]) [µg/mL] | MIC (Nakaseomyces glabratus [11]) [µg/mL] | MIC (Aspergillus flavus [12]) [µg/mL] | MFC (Trichophyton benhamiae [13]) [µg/mL] | MFC (Candida albicans [14]) [µg/mL] |
| --- | --- | --- | --- | --- | --- | --- | --- | --- | --- | --- | --- | --- | --- | --- |
| OC(Cn1cncn1)(Cn1cncn1)c1ccc(F)cc1F [FLUCONAZOLE] | 0.5 (≈ 1.63 µM) | > 128 | 0.5 (≈ 1.63 µM) | 0.5 (≈ 1.63 µM) | > 128 | > 128 | > 128 | > 128 | > 128 | 0.12 (≈ 0.392 µM) | 2 (≈ 6.53 µM) | > 128 | > 128 | > 128 |
| Fc1ccc(/C(Cn2ccnc2)=N/OC(Cn2ccnc2)c2ccc(F)cc2F)c(F)c1 (stereo not given) | 8 (≈ 18 µM) | > 128 | 64 (≈ 144 µM) | 64 (≈ 144 µM) | > 128 | 128 (≈ 289 µM) | 16 (≈ 36.1 µM) | > 128 | 64 (≈ 144 µM) | 2 (≈ 4.51 µM) | 4 (≈ 9.02 µM) | > 128 | > 128 | > 128 |
| C/C(=N\OC(Cn1ccnc1)c1ccc(F)cc1F)c1ccccc1F.Cl (stereo not given) |  |  |  |  | 16 |  |  |  |  | 32 |  |  |  |  |
| CCC/C(=N\OC(Cn1ccnc1)c1ccc(Cl)cc1Cl)c1ccc(Cl)cc1Cl (stereo not given) |  |  |  |  | > 128 |  |  |  |  | > 128 |  |  |  |  |
| C/C(=N\OC(Cn1ccnc1)c1ccc(F)cc1F)c1c(F)cccc1F (stereo not given) | 0.25 (≈ 0.663 µM) | 32 (≈ 84.8 µM) | 2 (≈ 5.3 µM) | 4 (≈ 10.6 µM) | 16 (≈ 42.4 µM) | 16 (≈ 42.4 µM) | 1 (≈ 2.65 µM) | 64 (≈ 170 µM) | 8 (≈ 21.2 µM) | 32 (≈ 84.8 µM) | 0.03 (≈ 0.0795 µM) | 32 (≈ 84.8 µM) | 2 (≈ 5.3 µM) | 32 (≈ 84.8 µM) |
| C/C(=N\OC(Cn1ccnc1)c1ccc(F)cc1F)c1ccc(F)cc1F (stereo not given) | 2 (≈ 5.3 µM) | 16 (≈ 42.4 µM) | 1 (≈ 2.65 µM) | 8 (≈ 21.2 µM) | 8 (≈ 21.2 µM) | 32 (≈ 84.8 µM) | 2 (≈ 5.3 µM) | 16 (≈ 42.4 µM) | 16 (≈ 42.4 µM) | 32 (≈ 84.8 µM) | 0.03 (≈ 0.0795 µM) | 16 (≈ 42.4 µM) | 4 (≈ 10.6 µM) | 32 (≈ 84.8 µM) |
| Clc1ccc(/C(Cn2ccnc2)=N/OC(Cn2ccnc2)c2ccc(Cl)cc2Cl)c(Cl)c1 (stereo not given) |  |  |  |  | 128 (≈ 251 µM) |  |  |  |  | 32 (≈ 62.8 µM) |  |  |  |  |
| Fc1ccc(C(Cn2ccnc2)O/N=C/c2ccc(OCCN3CCOCC3)cc2)c(F)c1 (stereo not given) | 0.25 (≈ 0.548 µM) | 64 (≈ 140 µM) | > 128 | 8 (≈ 17.5 µM) | 64 (≈ 140 µM) | 4 (≈ 8.76 µM) | 8 (≈ 17.5 µM) | 64 (≈ 140 µM) | 16 (≈ 35 µM) | 64 (≈ 140 µM) | 2 (≈ 4.38 µM) | 64 (≈ 140 µM) | > 128 | 64 (≈ 140 µM) |
| C/C(=N\OC(Cn1ccnc1)c1ccc(F)cc1F)c1cc(F)ccc1F (stereo not given) | 2 (≈ 5.3 µM) | 4 (≈ 10.6 µM) | 0.25 (≈ 0.663 µM) | 1 (≈ 2.65 µM) | 4 (≈ 10.6 µM) | 64 (≈ 170 µM) | 1 (≈ 2.65 µM) | 8 (≈ 21.2 µM) | 16 (≈ 42.4 µM) | 8 (≈ 21.2 µM) | 0.03 (≈ 0.0795 µM) | 8 (≈ 21.2 µM) | 2 (≈ 5.3 µM) | 32 (≈ 84.8 µM) |
| Cl.Clc1ccc(/C=N/OC(Cn2ccnc2)c2ccc(Cl)cc2Cl)c(Cl)c1 (stereo not given) |  |  |  |  | 64 |  |  |  |  | > 128 |  |  |  |  |
| Clc1ccc(C(Cn2ccnc2)O/N=C/c2ccc(OCCN3CCOCC3)cc2)c(Cl)c1 (stereo not given) | 0.25 (≈ 0.511 µM) | 2 (≈ 4.09 µM) | 4 (≈ 8.17 µM) | 2 (≈ 4.09 µM) | 2 (≈ 4.09 µM) | 16 (≈ 32.7 µM) | 8 (≈ 16.3 µM) | 8 (≈ 16.3 µM) | 16 (≈ 32.7 µM) | 2 (≈ 4.09 µM) | 1 (≈ 2.04 µM) | 8 (≈ 16.3 µM) | 8 (≈ 16.3 µM) | 8 (≈ 16.3 µM) |
| Cl.Fc1ccc(C(Cn2ccnc2)O/N=C/c2c(F)cccc2F)c(F)c1 (stereo not given) |  |  |  |  | 32 |  |  |  |  | 32 |  |  |  |  |
| C/C(=N\OC(Cn1ccnc1)c1ccc(F)cc1F)c1ccc(OCCN2CCOCC2)cc1 (stereo not given) | 0.03 (≈ 0.0638 µM) | 16 (≈ 34 µM) | 2 (≈ 4.25 µM) | 4 (≈ 8.5 µM) | 16 (≈ 34 µM) | 2 (≈ 4.25 µM) | 4 (≈ 8.5 µM) | 32 (≈ 68 µM) | 4 (≈ 8.5 µM) | 8 (≈ 17 µM) | 0.25 (≈ 0.531 µM) | 16 (≈ 34 µM) | 4 (≈ 8.5 µM) | 32 (≈ 68 µM) |
| C/C(=N\OC(Cn1ccnc1)c1ccc(Cl)cc1Cl)c1ccc(OCCN2CCOCC2)cc1 (stereo not given) | 0.004 (≈ 0.00795 µM) | 32 (≈ 63.6 µM) | 4 (≈ 7.95 µM) | 2 (≈ 3.97 µM) | 32 (≈ 63.6 µM) | 8 (≈ 15.9 µM) | 8 (≈ 15.9 µM) | 32 (≈ 63.6 µM) | 16 (≈ 31.8 µM) | 1 (≈ 1.99 µM) | 0.06 (≈ 0.119 µM) | 32 (≈ 63.6 µM) | 8 (≈ 15.9 µM) | 8 (≈ 15.9 µM) |
| CC/C(=N\OC(Cn1ccnc1)c1ccc(Cl)cc1Cl)c1ccc(Cl)cc1Cl (stereo not given) |  |  |  |  | > 128 |  |  |  |  | 16 (≈ 35 µM) |  |  |  |  |
| C/C(=N\OC(Cn1ccnc1)c1ccc(F)cc1F)c1ccc(F)cc1 (stereo not given) |  |  |  |  | 16 (≈ 44.5 µM) |  |  |  |  | 64 (≈ 178 µM) |  |  |  |  |
| C/C(=N\OC(Cn1ccnc1)c1ccc(Cl)cc1Cl)c1ccc(Cl)cc1Cl (stereo not given) | 1 (≈ 2.26 µM) | 8 (≈ 18.1 µM) | 8 (≈ 18.1 µM) | 8 (≈ 18.1 µM) | 8 (≈ 18.1 µM) | 16 (≈ 36.1 µM) | 2 (≈ 4.51 µM) | 32 (≈ 72.2 µM) | 8 (≈ 18.1 µM) | 4 (≈ 9.03 µM) | 0.5 (≈ 1.13 µM) | 32 (≈ 72.2 µM) | 8 (≈ 18.1 µM) | 8 (≈ 18.1 µM) |
| Clc1ccc(CO/N=C(\Cn2ccnc2)c2ccc(Cl)cc2Cl)c(Cl)c1 [OXICONAZOLE] | 0.008 (≈ 0.0186 µM) | 2 (≈ 4.66 µM) | 2 (≈ 4.66 µM) | 2 (≈ 4.66 µM) | 2 (≈ 4.66 µM) | 4 (≈ 9.32 µM) | 0.25 (≈ 0.583 µM) | 2 (≈ 4.66 µM) | 2 (≈ 4.66 µM) | 0.03 (≈ 0.0699 µM) | 0.01 (≈ 0.0233 µM) | 2 (≈ 4.66 µM) | 4 (≈ 9.32 µM) | 64 (≈ 149 µM) |
| Cl.Fc1ccc(/C=N/OC(Cn2ccnc2)c2ccc(F)cc2F)c(F)c1 (stereo not given) |  |  |  |  | 16 |  |  |  |  | 16 |  |  |  |  |
